Cytotoxicity data for 98 compounds are collected here from ChEMBL document CHEMBL4513216, “Probing the Open Global Health Chemical Diversity Library for Multistage-Active Starting Points for Next-Generation Antimalarials” (ACS Infect Dis, 2020).

Each structure is given as a SMILES string.

This series in a line: Toxicity liver stage against HepG2, at 10uM. Format: cell-based. More on the design: test concentration 10 uM, cell line HepG2-A16-CD81EGFP. Conditions: human, HepG2-A16-CD81EGFP cells; read-out: INHIBITION
The method in brief:
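Uninfected HepG2-A16-CD81EGFP cells, 3 × 10^3 per well, 1536-well, plated on prespotted compound at 10 μM final, parasite-free screening media added to match infected plates; puromycin 10 μM positive, DMSO 0.5% negative; run in parallel with 48 h PbLuc assay at 37 °C, 5% CO2; viability by CellTiter-Glo luminescence, normalized to controls.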
Take `O=c1c(Cc2ccccc2)c(O)ccn1Cc1ccco1`: the cytotoxicity at 10 µM was determined as 5.01%.
In the case of `O=C(CSC1CCCC1)N1CCN(C(=O)C2CC2c2cccs2)CC1` (stereo not drawn) it was 4.48%.
In the case of `O=C(Cn1cc(-c2ccccc2)ncc1=O)Nc1nc(C2CC2)n[nH]1` it was 6.2%.
In the case of `CCN(Cc1nonc1C)C(=O)c1cnccn1` it was -4.04%; in that of `CCN(CC)C(=O)c1nnsc1-c1ccc(Cl)cc1`, 2.74%; in that of `CCN(Cc1cscn1)CC1(C)Cc2c(N)nc(N)nc2O1` (stereo not drawn), 3.35%.
Regarding `c1cnc2[nH]c(C3CCCC3)c(CN3CCOCC3)c2c1`, the cytotoxicity at 10 µM was -1.06%.
Consider `CC(C)C(=O)N1CCCC(c2cncc(Oc3cccnc3)n2)C1` (stereo not drawn), for which the cytotoxicity at 10 µM is -2.83%.
Then `CNC(=O)c1cccc(C2CNCCN2C(=O)c2ccn(C)n2)c1` (stereo not drawn), with -4.22%; and `Cc1ccc(C(=O)N2CCCC(c3[nH]ncc3S(C)(=O)=O)C2)s1` (stereo not drawn), with -10.6%.
Then `Cc1ccsc1C(=O)N1CCC(O)(CN2CCc3ccccc3C2)C1` (stereo not drawn), with 0.803%.
For `Cc1ccc(Oc2nccnc2C2CCN(C(=O)C(C)(C)N)CC2)cc1`, the cytotoxicity at 10 µM was -7.86%.
Then `CNc1cncc(C2CCCN2Cc2ccnc(N3CCCC3)n2)n1` (stereo not drawn), with -12.1%; and `COC(=O)c1ccc(C)c(N2CCNC2=O)c1`, with 9.81%.
As to `CCc1nc(CS(=O)(=O)Cc2noc(C3CC3)n2)cs1`, the cytotoxicity at 10 µM is -7.38%.
In the case of `Cc1ccc(C2CSCCN2CCS(C)(=O)=O)cc1` (stereo not drawn) it was -8.3%; in that of `Cc1cn2c(n1)CCC(NC(=O)c1ccc(OCC3CC3)nc1)C2` (stereo not drawn), -9.47%; in that of `O=C(CNc1nc(C(F)(F)F)cs1)N1CCc2sccc2C1`, 15.1%.
`CC1CN(CC(=O)NCCc2ccccc2)CCN1c1nccs1` (stereo not drawn): the cytotoxicity at 10 µM was -2.79%.
On to `Cc1ccc(S(=O)(=O)NCCc2nnc[nH]2)c2cccnc12`, for which the cytotoxicity at 10 µM is -5.93%.
In the case of `Cc1nc(CCCNC(=O)c2c(F)cc(F)cc2F)n[nH]1` it was -4.31%; in that of `CC(NC(=O)N1CCCC1)c1ccc(S(N)(=O)=O)cc1` (stereo not drawn), -8.2%.
In the case of `COCC(=O)NS(=O)(=O)c1ccc(F)c(F)c1`, the cytotoxicity at 10 µM was -6.49%.
On to `CCc1nc(CNC2CCN(c3ccc(OC)cc3)CC2)cs1`, for which the cytotoxicity at 10 µM was -12.8%.
Then `CS(=O)(=O)CCC(=O)NC(c1ccc(F)cc1)C(F)(F)F` (stereo not drawn), with -4.44%; and `COc1ccccc1N1CCC(CNC(=O)CN2CSCC2=O)C1` (stereo not drawn), with -1.33%; and `Cc1cnc(CNC2CCc3nc(C(C)C)nn3C2)cn1` (stereo not drawn), with 4.93%.
Consider `CC(C)c1noc(CN(CCC2CCCCC2)CC(N)=O)n1`, for which the cytotoxicity at 10 µM came to 2.94%.
Take `Cc1nc(C)c(C(C)NC(=O)NCCNc2cccc(F)c2C#N)s1` (stereo not drawn): the cytotoxicity at 10 µM is -1.37%.
As for `C=C(C)CN1CCC(c2n[nH]c(C3CC3)n2)CC1`, the cytotoxicity at 10 µM is -1.92%.
In the case of `Cc1ccccc1OCCN(C)Cc1noc(CC(C)C)n1` it was -6.99%.
For `CCN(C(C)=O)C(c1ccc(Cl)cc1)c1ccccn1` (stereo not drawn), the cytotoxicity at 10 µM was -4.29%.
In the case of `CN(CC1CCN(CCO)CC1)CC(O)c1ccc(F)cc1` (stereo not drawn) it was -52.8%; in that of `O=C(NCC1CCOC1)N1CCN(c2ncccn2)CC1` (stereo not drawn), -39.8%; in that of `Cc1nn(C)c(C)c1C1COCCN1C(=O)Cc1cccc(F)c1` (stereo not drawn), -11%.
In the case of `Cc1nc(C)n(CC2CCCN2CCCc2ccccc2)n1` (stereo not drawn) it was -14.1%; in that of `CC(=O)N1CCC(n2nccc2-c2cnc(NCCO)nc2)CC1`, -1%; in that of `Cc1ccc2[nH]c(CN3CC[C@@H](N4CCN(C)CC4)[C@H](O)C3)c(C)c2c1`, -7.34%.
Turning to `COc1ccc(Cc2ncc3c(n2)CN(C(=O)C(C)(C)C)C3)cc1`, the cytotoxicity at 10 µM was -1.1%.
Turning to `COc1cc2c(cc1-c1nc3c(cnn3C(C)C3CC3)[nH]1)OCO2` (stereo not drawn), the cytotoxicity at 10 µM was found to be 4.82%.
In the case of `CC(C)CC(C)NC1CCN(c2cccc(-c3cscn3)c2)CC1` (stereo not drawn), the cytotoxicity at 10 µM is -56.8%.
As to `CN1C[C@@H](n2cnc(-c3ccccc3)c2-c2ccccn2)C[C@H]1C(=O)O`, the cytotoxicity at 10 µM came to 0.322%.
In the case of `CS(=O)(=O)CC1CCCN(c2ncnc3c2Cc2ccccc2OC3)C1` (stereo not drawn) it was -7.41%.
For the compound `CSCC[C@@H](CO)Nc1nc(-c2ccccn2)nc2c1c(C)nn2C`, the cytotoxicity at 10 µM is 2.7%.
Then `O=C(NCc1cccc(F)c1F)c1cc(CN2CCCC(O)C2)on1` (stereo not drawn), with -45.9%.
In the case of `CN(C)C(=O)c1ccc(-c2cccc3c2CCNC3)cc1` it was -2.31%; in that of `CC(C)C1CN(c2cccc(C#N)n2)CCCN1CC1CC1` (stereo not drawn), -6.55%; in that of `Cc1cc(-c2nn(C)c(Cl)c2CN2CC[C@@](O)(C3CCC3)[C@H](C)C2)no1`, -7.23%.
Then `O=C(N1CCCC1)N1CCC(Nc2ccncn2)CC1`, with -42.1%; and `O=C1CC[C@H]2CN(c3ncc(F)cn3)CC[C@H]2N1CCc1ccccc1`, with 9.61%; and `CCN(CC)C(CNCc1cc(F)cc(F)c1)c1ccco1` (stereo not drawn), with 5.44%.
Regarding `CCCN(Cc1ccccc1C)C(CC)CO` (stereo not drawn), the cytotoxicity at 10 µM was -6.08%.
Then `O=C(C1CCOC1)N1CCC(OCc2ccccc2)CC1` (stereo not drawn), with 3.15%; and `Cc1ccc(OC2(C(=O)O)CCN(C(=O)c3cccc(F)c3)CC2)cn1`, with 2.91%.
Then `CN(Cc1ccncn1)C(=O)CCc1[nH]nc2c1CCCC2`, with 3.11%; and `Cc1ccc(OC2(C(=O)O)CCN(C/C=C/c3ccco3)CC2)cn1`, with -1.64%; and `CCNC(=O)[C@@H]1C[C@@H](n2cc(CN(CC)CC)nn2)CN1`, with 0.334%.
Then `CN(C)C1CCCN(C(=O)CCc2csc(N)n2)CC1` (stereo not drawn), with 1.48%.
Turning to `Fc1ccc2[nH]c(C3CCCN3CCCn3cccn3)nc2c1` (stereo not drawn), the cytotoxicity at 10 µM came to 0.154%.
In the case of `COCCN1CCCC(O)(CN2CCN(c3cc(C)ccn3)CC2)C1=O` (stereo not drawn) it was 0.622%; in that of `Nc1nc(N2CCCC(COc3ccc(F)cc3)C2)c2nc[nH]c2n1` (stereo not drawn), 2.11%.
Then `CCCOc1ccc(C(=O)N2C[C@@H](CN3CCCC3)[C@@H](CO)C2)cc1Cl`, with -5.84%; and `COC(=O)CCCC(=O)N1CCCCC1c1ccc(F)cc1` (stereo not drawn), with -42.7%; and `CCN(CC)CCn1ccnc1-c1cccc(C#N)c1`, with -5%.
With `Cc1cc(CN(C)c2nc(-c3ccccn3)nc3c2CCNCC3)n[nH]1`, the cytotoxicity at 10 µM is -5.48%.
In the case of `CN(c1ncccc1CNC(=O)c1csnn1)C1CCCCC1` it was -9.31%; in that of `CCN(CC1CCOCC1)C(=O)Cn1ccccc1=O`, -19.9%.
As to `CC(=O)N1CCCCC1c1cc(CO)[nH]n1` (stereo not drawn), the cytotoxicity at 10 µM is -0.671%.
As to `CCOc1cc(C)nc(N2CCN(C(=O)c3ccncc3)CC2)n1`, the cytotoxicity at 10 µM came to 3.12%.
In the case of `CCOc1cc(C)nc(N2CCN(C(=O)c3csnn3)CC2)n1` it was 2.85%; in that of `Cc1cc(C(=O)N2CCCC(c3cc(C(F)(F)F)[nH]n3)C2)on1` (stereo not drawn), 10.5%; in that of `COCC(=O)NC(C)Cc1ccc(Br)cc1` (stereo not drawn), -1.01%.
Regarding `Clc1snnc1CN1CCCCC1Cn1cccn1` (stereo not drawn), the cytotoxicity at 10 µM was -14.8%.
Turning to `Cc1nc(C)n(CC2CCCN2CCCOc2ccc(C#N)cc2)n1` (stereo not drawn), the cytotoxicity at 10 µM was -8.33%.
Then `CCc1ccc(C(=O)N2CCC(Nc3ccc(C)nn3)CC2)o1`, with -11%; and `O=C(c1cnn(-c2ccccc2)n1)N1CCCC(n2cccn2)C1` (stereo not drawn), with 1.13%; and `CCC1CCCN(C(=O)NCc2cccnc2-n2cccn2)C1` (stereo not drawn), with -0.734%.
Then `COc1c(C2CCCN2Cc2noc(C(C)C)n2)c(C)nn1C` (stereo not drawn), with -8.93%; and `CCc1nc(CN2CCCC2c2c(C)nn(C)c2OC)no1` (stereo not drawn), with -6.07%.
Consider `Cc1nc(C)n(CC2CCCN2Cc2nc3ccccc3s2)n1` (stereo not drawn), for which the cytotoxicity at 10 µM is -6.25%.
In the case of `CCn1ncc2c1CCCC2NCc1cccc2c1OCO2` (stereo not drawn) it was -6.43%; in that of `Cc1ccc(C(=O)NC2CCN(Cc3cccc4c3OCCO4)CC2)s1`, -4.8%.
Take `CC(C)(C)c1cnc(CN2CCC[C@H]2CO)o1`: the cytotoxicity at 10 µM is -14.8%.
Consider `Cc1ccc2oc(C(=O)N3CCCC(c4noc(C)n4)C3)cc2n1` (stereo not drawn), for which the cytotoxicity at 10 µM was -3.56%.
Then `COc1c(CNC(c2nccn2C)C(C)C)c(C)nn1C` (stereo not drawn), with -7.46%; and `Cc1nc(C)n(CC2CCCCN2CC(=O)Nc2ccncc2)n1` (stereo not drawn), with -0.344%.
In the case of `c1ccc(-c2nc(CN3CCc4c(ncn4C4CC4)C3)cs2)cc1`, the cytotoxicity at 10 µM was -8.65%.
Turning to `Cc1c(C2CCCN(C(=O)Cc3ccccn3)C2)n2c(nc1=O)CCC2` (stereo not drawn), the cytotoxicity at 10 µM amounted to 8.39%.
In the case of `CC(C)c1noc(CN2CCC(C3CCCCCN3S(C)(=O)=O)CC2)n1` (stereo not drawn) it was -2.71%; in that of `CN(C)Cc1nc2c(o1)CN(S(=O)(=O)c1cccs1)C2`, -112%.
In the case of `O=C1[C@H]2CN(CC3CC3)C[C@H]2CN1c1ccsc1` it was 2.88%.
Then `Cc1nc(CN2C[C@@H]3CN(C(=O)Cc4ccccn4)C[C@@H]3C2)cs1`, with -106%.
For the compound `Cc1ccc(CN2CCC3(CC2)CCN(C(=O)c2cccnc2)C3)o1`, the cytotoxicity at 10 µM was -93.3%.
With `Cc1ccc(N2CC[C@H]3C[C@@H](C(=O)N4CCOCC4)O[C@H]3C2)nn1`, the cytotoxicity at 10 µM came out at 4.94%.
For the compound `CC1c2ncc(COc3cccnc3)n2CCN1Cc1cnn(C)c1` (stereo not drawn), the cytotoxicity at 10 µM is -112%.
With `O=c1[nH]c2cn(-c3cccc(Cl)c3)c(=O)n2n1Cc1cccc(F)c1`, the cytotoxicity at 10 µM was determined as 11%.
Then `Cc1ccccc1SCC(=O)NC1CCC(n2cnnc2)CC1` (stereo not drawn), with -48%.
In the case of `C=c1ccoc1=C1NN=C(CNCCn2cccn2)O1` it was -5.02%.
